What was measured:
[1] = test system: HCT-116; assay: Cytotoxicity against human HCT116 cells after 72 hrs by SRB assay; assay type: functional, cell-based; conditions: HCT-116, 72 h
Outline: (§1)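 Adherent human tumour lines were seeded and exposed in triplicate to graded compound concentrations at 37 °C for 72 h. Growth was read by sulforhodamine B staining. IC50 (50% growth inhibition) was obtained by the Logit method from at least three independent experiments and reported as mean ± SD.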

[2] = test system: KB; assay: Cytotoxicity against human KB cells after 72 hrs by SRB assay; assay type: functional, cell-based; outline: as §1
[3] = test system: HL-60; assay: Cytotoxicity against human HL60 cells after 72 hrs by MTT assay; assay type: functional, cell-based; conditions: HL-60, 72 h
Outline: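 Cells were treated in triplicate with graded concentrations for 72 h at 37 °C and read by MTT. IC50 is the concentration giving 50% growth inhibition, derived by the Logit method from at least three independent experiments and given as mean ± SD.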

[4] = test system: KB; assay: Drug resistance index, ratio of IC50 for vincristine-resistant human KB cells to IC50 for human KB cells; assay type: functional
[5] = test system: KB; assay: Cytotoxicity against vincristine-resistant human KB cells over expressing P-glycoprotein after 72 hrs by SRB assay; assay type: functional, cell-based; outline: as §1

Row | Structure (SMILES) | IC50 [1] [µM] | IC50 [2] [µM] | IC50 [3] [µM] | Ratio IC50 [4] | IC50 [5] [µM]
1 | CC1=C2C(=CO[C@H](C)[C@H]2C)C(O)=C(C(=O)O)C1=O [CITRININ] | > 10 | > 10 | > 10 | – | –
2 | Cc1c(O)cc(O)c2c1[C@H](C)[C@@H](C)OC2 [DECARBOXYDIHYDROCITRININ] | > 10 | > 10 | > 10 | – | –
3 | Cc1c2c(c3oc4cc(=O)c(C)c5c-4c(c3c1O)O[C@H](C)[C@H]5C)O[C@H](C)[C@H]2C [DICITRININ A] | > 10 | > 10 | > 10 | – | –
4 | COC1O[C@H](C)[C@@H](C)c2c(C)c(O)c3c(c21)Oc1cc(O)c(C)c2c1[C@H]3O[C@H](C)[C@H]2C (stereo partly drawn) [DICITRINOL A] | 4.54 | 5.05 | 5.98 | – | –
5 | COC1O[C@H](C)[C@@H](C)c2c(C)c3c(c(O)c21)[C@@H]1O[C@H](C)[C@@H](C)c2c(C)c(O)cc(c21)O3 (stereo partly drawn) [DICITRINOL B] | 5.8 | 5.15 | 6.06 | – | –
6 | Cc1c(O)c(C(=O)O)c(O)c2c1[C@H](C)[C@@H](C)OC2=O [DIHYDROCITRINONE] | > 10 | > 10 | > 10 | – | –
7 | Cc1c2c(c3oc4cc(=O)c(C)c5c-4c(c3c1O)O[C@H](C)[C@H]5C)CO[C@H](C)[C@H]2C [OXODICITRINOL A] | > 10 | > 10 | 8.91 | – | –
8 | Cc1c(O)c2c(c3c1[C@H](C)[C@@H](C)O3)Oc1cc(O)c(C)c3c1[C@H]2O[C@H](C)[C@H]3C [PENICITRINOL A] | > 10 | > 10 | > 10 | – | –
9 | CO[C@@]12O[C@H](C)[C@@H](C)C1=C(C)C(=O)C1=C2Oc2cc(O)c(C)c3c2[C@H]1O[C@H](C)[C@H]3C [PENICITRINOL B] | > 10 | > 10 | > 10 | – | –
10 | CO[C@@]12O[C@H](C)[C@@H](C)C1=C(C)C1=C(C2=O)[C@@H]2O[C@H](C)[C@@H](C)c3c(C)c(O)cc(c32)O1 [PENICITRINOL F] | > 10 | > 10 | > 10 | – | –
11 | CO[C@@]12Oc3cc(O)c(C)c([C@H](C)[C@@H](C)O)c3C=C1C(=O)C(C)=C1[C@H](C)[C@@H](C)O[C@]12O [PENICITRINOL G] | > 10 | > 10 | > 10 | – | –
12 | CC1=C2[C@H](C)[C@@H](C)O[C@@]2(O)[C@]2(O)Oc3cc(O)c(C)c([C@H](C)[C@@H](C)O)c3C=C2C1=O [PENICITRINOL H] | > 10 | > 10 | > 10 | – | –
13 | Cc1oc2c(c1C)c(C)c(O)c1c3c4c(c(C)c(=O)cc-4oc12)[C@H](C)[C@@H](C)O3 [PENICITRINONE B] | > 10 | > 10 | > 10 | – | –
14 | Cc1c(O)cc(O)cc1[C@H](C)[C@@H](C)O [PHENOL A] | > 10 | > 10 | > 10 | – | –
15 | CO[C@H]1O[C@H](C)[C@@H](C)c2c(C)c(O)c3c(c21)Oc1c([C@H]2O[C@H](C)[C@@H](C)c4c(C)c(O)cc(O)c42)c(O)c(C)c2c1[C@H]3O[C@H](C)[C@H]2C [TRICITRINOL A] | 8.57 | > 10 | 8.17 | – | –
16 | CC[C@]1(O)C[C@H]2CN(CCc3c([nH]c4ccccc34)[C@@](C(=O)OC)(c3cc4c(cc3OC)N(C=O)[C@H]3[C@@](O)(C(=O)OC)[C@H](OC(C)=O)[C@]5(CC)C=CCN6CC[C@]43[C@@H]65)C2)C1 [VINCRISTINE] | – | 0.02 | – | 55.97 | 1.29
